Measured values from ChEMBL document CHEMBL4732146, “Nitric oxide-donating and reactive oxygen species-responsive prochelators based on 8-hydroxyquinoline as anticancer agents” (Eur J Med Chem, 2021).
Each block holds one compound with its values, some of them ahead of it. Calls of active or inactive are those of the source. The calls are words filed in the database; no cut-off is given here.

Assays:
PANC-1 [1] = assay: Cytotoxicity against human PANC-1 cells assessed as reduction in cell viability measured after 48 hrs by MTT assay; type: functional, cell-based; settings: PANC-1, 48 h
Method in brief: (§1)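 Cells seeded 6 × 10⁴ per well, cultured 24 h at 37 °C under 5% CO₂, then exposed to compound for 48 h, with or without 50 µM CuCl₂ or FeCl₃ co-incubation. MTT added for 4 h at 37 °C, formazan dissolved in DMSO, A490 read. IC50 reported as mean (SD), n = 3.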

SW1990 [2] = assay: Cytotoxicity against human SW1990 cells assessed as reduction in cell viability measured after 48 hrs by MTT assay; type: functional, cell-based; settings: SW1990, 48 h; method in brief: as §1
PANC-1 [3] = assay: Cytotoxicity against human PANC-1 cells assessed as reduction in cell viability measured after 48 hrs in presence of CuCl2 by MTT assay; type: functional, cell-based; settings: PANC-1, 48 h; method in brief: as §1
SW1990 [4] = assay: Cytotoxicity against human SW1990 cells assessed as reduction in cell viability measured after 48 hrs in presence of CuCl2 by MTT assay; type: functional, cell-based; settings: SW1990, 48 h; method in brief: as §1
PANC-1 [5] = assay: Cytotoxicity against human PANC-1 cells assessed as reduction in cell viability measured after 48 hrs in presence of FeCl3 by MTT assay; type: functional, cell-based; settings: PANC-1, 48 h; method in brief: as §1
SW1990 [6] = assay: Cytotoxicity against human SW1990 cells assessed as reduction in cell viability measured after 48 hrs in presence of FeCl3 by MTT assay; type: functional, cell-based; settings: SW1990, 48 h; method in brief: as §1
[7] = Cytotoxicity against human H6C7 cells assessed as reduction in cell viability measured after 48 hrs by MTT assay; type: cell-based; settings: H6C7, 48 h; method in brief: as §1
[8] = Cytotoxicity against human RWPE2 cells assessed as reduction in cell viability measured after 48 hrs by MTT assay; type: cell-based; settings: RWPE2, 48 h; method in brief: as §1
[9] = Stability of compound in pH 5 PBS buffer measured after 5 to 24 hrs by RP-HPLC analysis; type: physicochemical; settings: time 5-24 hrs
Method in brief: (§2)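 Compound (1 µM) stirred at 37 °C either in PBS (pH 5.0, 7.4 or 10.0) containing 5% DMSO or in DMEM with 10% FBS. Aliquots were analysed by RP-HPLC (0.1% TFA water/methanol gradient, 256 nm) for remaining intact compound, up to 24 h.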

[10] = Stability of compound in pH 7.4 PBS buffer measured after 5 to 24 hrs by RP-HPLC analysis; type: physicochemical; settings: time 5-24 hrs; method in brief: as §2
[11] = Stability of compound in pH 10 PBS buffer measured after 5 to 24 hrs by RP-HPLC analysis; type: physicochemical; settings: time 5-24 hrs; method in brief: as §2
[12] = Stability of compound in DMEM with 10% fetal bovine serum measured after 5 to 24 hrs by RP-HPLC analysis; type: cell-free; settings: time 5-24 hrs; method in brief: as §2
[13] = Metal chelating activity assessed as compound-Cu2+ complex formation measured after 40 mins by calcein dye based fluorescence assay; settings: dose 10-50 µM
Method in brief: (§3)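 Calcein (10 µM) in 50 mM HEPES was quenched by 10 µM CuCl₂ (or FeCl₃ for the Fe³⁺ arm). Chelator was added from DMSO stock to a final 10 or 50 µM and incubated 40 min at room temperature. Recovery rate was calculated from fluorescence (λex 485 / λem 520 nm); n = 3.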

[14] = Metal chelating activity assessed as compound-Fe3+ complex formation measured after 40 mins by calcein dye based fluorescence assay; settings: dose 10-50 µM; method in brief: as §3
[15] = Drug metabolism in human PANC-1 cells assessed as nitric oxide release at 10 uM measured after 8 hrs by Griess assay; type: ADME, cell-based; settings: panc-1, 8 h
Method in brief: (§4)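 Cells exposed 8 h to 10 µM compound. Nitrite measured by Griess reagent kit at 540 nm against a NaNO₂ calibration curve. Mean ± SD, n = 3.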

[16] = Drug metabolism in human SW1990 cells assessed as nitric oxide release at 10 uM measured after 8 hrs by Griess assay; type: ADME, cell-based; settings: sw1990, 8 h; method in brief: as §4
A549 [17] = assay: Cytotoxicity against human A549 cells assessed as reduction in cell viability at 10 to 20 uM measured after 48 hrs by MTT assay; type: functional, cell-based; settings: dose 10-20 µM
HeLa [18] = assay: Cytotoxicity against human HeLa cells assessed as reduction in cell viability at 10 to 20 uM measured after 48 hrs by MTT assay; type: functional, cell-based; settings: dose 10-20 µM
HepG2 [19] = assay: Cytotoxicity against human HepG2 cells assessed as reduction in cell viability at 10 to 20 uM measured after 48 hrs by MTT assay; type: functional, cell-based; settings: dose 10-20 µM
Method in brief: (§5)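 MTT assay with 48 h compound exposure at 10 or 20 µM. Cells seeded 6 × 10⁴ per well and grown 24 h beforehand. MTT 4 h, DMSO solubilisation, A490 read. Percent cell death given as mean ± SD, n = 3.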

MCF7 [20] = assay: Cytotoxicity against human MCF7 cells assessed as reduction in cell viability at 10 to 20 uM measured after 48 hrs by MTT assay; type: functional, cell-based; settings: dose 10-20 µM; method in brief: as §5
PANC-1 [21] = assay: Cytotoxicity against human PANC-1 cells assessed as reduction in cell viability at 10 uM measured after 48 hrs by MTT assay; type: functional, cell-based; method in brief: as §5
PANC-1 [22] = assay: Cytotoxicity against human PANC-1 cells assessed as reduction in cell viability at 20 uM measured after 48 hrs by MTT assay relative to control; type: functional; method in brief: as §5
A549 [23] = assay: Cytotoxicity against human A549 cells assessed as reduction in cell viability measured after 48 hrs by MTT assay; type: functional, cell-based; settings: A549, 48 h
HeLa [24] = assay: Cytotoxicity against human HeLa cells assessed as reduction in cell viability measured after 48 hrs by MTT assay; type: functional, cell-based
HepG2 [25] = assay: Cytotoxicity against human HepG2 cells assessed as reduction in cell viability measured after 48 hrs by MTT assay; type: functional, cell-based; settings: HepG2, 48 h; method in brief: as §1
MCF7 [26] = assay: Cytotoxicity against human MCF7 cells assessed as reduction in cell viability measured after 48 hrs by MTT assay; type: functional, cell-based; settings: MCF7, 48 h; method in brief: as §1
HCT-116 [27] = assay: Cytotoxicity against human HCT-116 cells assessed as reduction in cell viability measured after 48 hrs by MTT assay; type: functional, cell-based; settings: HCT-116, 48 h; method in brief: as §1
PC-3 [28] = assay: Cytotoxicity against human PC-3 cells assessed as reduction in cell viability measured after 48 hrs by MTT assay; type: functional, cell-based; settings: PC-3, 48 h; method in brief: as §1
A549 [29] = assay: Cytotoxicity against human A549 cells assessed as reduction in cell viability measured after 48 hrs in presence of CuCl2 by MTT assay; type: functional, cell-based; settings: A549, 48 h
HeLa [30] = assay: Cytotoxicity against human HeLa cells assessed as reduction in cell viability measured after 48 hrs in presence of CuCl2 by MTT assay; type: functional, cell-based
HepG2 [31] = assay: Cytotoxicity against human HepG2 cells assessed as reduction in cell viability measured after 48 hrs in presence of CuCl2 by MTT assay; type: functional, cell-based; settings: HepG2, 48 h; method in brief: as §1
MCF7 [32] = assay: Cytotoxicity against human MCF7 cells assessed as reduction in cell viability measured after 48 hrs in presence of CuCl2 by MTT assay; type: functional, cell-based; settings: MCF7, 48 h; method in brief: as §1
HCT-116 [33] = assay: Cytotoxicity against human HCT-116 cells assessed as reduction in cell viability measured after 48 hrs in presence of CuCl2 by MTT assay; type: functional, cell-based; settings: HCT-116, 48 h; method in brief: as §1
PC-3 [34] = assay: Cytotoxicity against human PC-3 cells assessed as reduction in cell viability measured after 48 hrs in presence of CuCl2 by MTT assay; type: functional, cell-based; settings: PC-3, 48 h; method in brief: as §1
A549 [35] = assay: Cytotoxicity against human A549 cells assessed as reduction in cell viability measured after 48 hrs in presence of FeCl3 by MTT assay; type: functional, cell-based; settings: A549, 48 h
HeLa [36] = assay: Cytotoxicity against human HeLa cells assessed as reduction in cell viability measured after 48 hrs in presence of FeCl3 by MTT assay; type: functional, cell-based
HepG2 [37] = assay: Cytotoxicity against human HepG2 cells assessed as reduction in cell viability measured after 48 hrs in presence of FeCl3 by MTT assay; type: functional, cell-based; settings: HepG2, 48 h; method in brief: as §1
MCF7 [38] = assay: Cytotoxicity against human MCF7 cells assessed as reduction in cell viability measured after 48 hrs in presence of FeCl3 by MTT assay; type: functional, cell-based; settings: MCF7, 48 h; method in brief: as §1
HCT-116 [39] = assay: Cytotoxicity against human HCT-116 cells assessed as reduction in cell viability measured after 48 hrs in presence of FeCl3 by MTT assay; type: functional, cell-based; settings: HCT-116, 48 h; method in brief: as §1
PC-3 [40] = assay: Cytotoxicity against human PC-3 cells assessed as reduction in cell viability measured after 48 hrs in presence of FeCl3 by MTT assay; type: functional, cell-based; settings: PC-3, 48 h; method in brief: as §1

Stabilty [9]: Stable | Stabilty [10]: Stable | Stabilty [11]: Stable
SMILES: O=C(c1ccc2cccc(OCc3ccc(B(O)O)cc3)c2n1)N1CCC(Oc2no[n+]([O-])c2S(=O)(=O)c2ccccc2)CC1
IC50 (PANC-1 [1]): 16.6 µM | IC50 (SW1990 [2]): 12.9 µM | IC50 (PANC-1 [3]): 2.69 µM | IC50 (SW1990 [4]): 3.05 µM | IC50 (PANC-1 [5]): 20.5 µM | IC50 (SW1990 [6]): 18.7 µM | IC50 [7]: > 50 µM | IC50 [8]: 30.1 µM | Stability [12]: Stable

Activity [13]: Dose-dependent effect | Activity [14]: Dose-dependent effect | Drug metabolism [15]: Metabolite_Detected | Drug metabolism [16]: Metabolite_Detected
SMILES: O=C(NCCCOc1no[n+]([O-])c1S(=O)(=O)c1ccccc1)c1ccc2cccc(O)c2n1
Activity (A549 [17]): Active | Activity (HeLa [18]): Active | Activity (HepG2 [19]): Active | Activity (MCF7 [20]): Active | Activity (PANC-1 [21]): Active | Activity (PANC-1 [22]): 75.2% | IC50 (A549 [23]): 13.8 µM | IC50 (HeLa [24]): 28.7 µM | IC50 (HepG2 [25]): 17.9 µM | IC50 (MCF7 [26]): 13.4 µM | IC50 (PANC-1 [1]): 7.54 µM | IC50 (HCT-116 [27]): 14.6 µM | IC50 (PC-3 [28]): 11.7 µM | IC50 (SW1990 [2]): 9.24 µM | IC50 (A549 [29]): 4.68 µM | IC50 (HeLa [30]): 9.56 µM | IC50 (HepG2 [31]): 6.32 µM | IC50 (MCF7 [32]): 3.23 µM | IC50 (PANC-1 [3]): 0.86 µM | IC50 (HCT-116 [33]): 5.2 µM | IC50 (PC-3 [34]): 5.63 µM | IC50 (SW1990 [4]): 1.47 µM | IC50 (A549 [35]): 17.9 µM | IC50 (HeLa [36]): 33.2 µM | IC50 (HepG2 [37]): 22.4 µM | IC50 (MCF7 [38]): 18.2 µM | IC50 (PANC-1 [5]): 13.9 µM | IC50 (HCT-116 [39]): 20.1 µM | IC50 (PC-3 [40]): 17.1 µM | IC50 (SW1990 [6]): 12.1 µM | IC50 [7]: 9.05 µM | IC50 [8]: 8.77 µM
